{"source": "ChEMBL document CHEMBL1212912", "about": "“Phenylsulfonylfuroxans as modulators of multidrug-resistance-associated protein-1 and P-glycoprotein” (J Med Chem, 2010)", "key": {"[1]": {"biological_target": "ATP-dependent translocase ABCB1 (Homo sapiens, UniProt P08183)", "sequence (P08183 whole entry)": "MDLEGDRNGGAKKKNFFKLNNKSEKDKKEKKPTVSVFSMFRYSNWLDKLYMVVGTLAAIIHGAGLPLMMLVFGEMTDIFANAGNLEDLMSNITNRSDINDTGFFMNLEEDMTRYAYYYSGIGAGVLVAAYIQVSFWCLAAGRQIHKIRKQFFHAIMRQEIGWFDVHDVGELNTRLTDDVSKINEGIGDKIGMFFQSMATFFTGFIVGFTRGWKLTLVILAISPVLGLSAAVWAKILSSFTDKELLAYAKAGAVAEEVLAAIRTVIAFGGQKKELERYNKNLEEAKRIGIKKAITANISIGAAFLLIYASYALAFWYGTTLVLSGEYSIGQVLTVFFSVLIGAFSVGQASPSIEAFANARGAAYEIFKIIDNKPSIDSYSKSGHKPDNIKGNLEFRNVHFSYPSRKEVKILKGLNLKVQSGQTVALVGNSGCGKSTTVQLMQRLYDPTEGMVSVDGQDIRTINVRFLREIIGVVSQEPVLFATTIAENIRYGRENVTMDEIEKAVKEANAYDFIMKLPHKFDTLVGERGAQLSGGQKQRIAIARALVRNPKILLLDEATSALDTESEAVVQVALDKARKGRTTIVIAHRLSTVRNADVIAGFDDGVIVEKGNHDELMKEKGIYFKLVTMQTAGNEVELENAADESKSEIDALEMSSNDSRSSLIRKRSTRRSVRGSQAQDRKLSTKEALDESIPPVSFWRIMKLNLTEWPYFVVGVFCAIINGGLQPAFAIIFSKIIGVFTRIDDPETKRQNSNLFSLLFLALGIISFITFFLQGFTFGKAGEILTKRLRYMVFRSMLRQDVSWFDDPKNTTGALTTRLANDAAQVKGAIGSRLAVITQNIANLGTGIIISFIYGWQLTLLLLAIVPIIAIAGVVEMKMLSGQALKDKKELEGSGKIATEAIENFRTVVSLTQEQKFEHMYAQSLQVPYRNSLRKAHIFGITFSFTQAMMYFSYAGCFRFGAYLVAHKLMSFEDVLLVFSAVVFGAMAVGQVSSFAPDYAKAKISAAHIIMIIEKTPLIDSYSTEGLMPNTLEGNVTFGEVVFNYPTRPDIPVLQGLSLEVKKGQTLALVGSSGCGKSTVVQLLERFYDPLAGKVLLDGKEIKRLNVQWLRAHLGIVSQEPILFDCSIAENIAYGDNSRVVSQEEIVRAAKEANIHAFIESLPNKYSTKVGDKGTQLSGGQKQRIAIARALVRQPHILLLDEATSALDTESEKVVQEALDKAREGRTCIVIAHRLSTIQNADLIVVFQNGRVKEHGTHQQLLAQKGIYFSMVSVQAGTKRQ", "assay": "Inhibition of MDR1 expressed in MDCK cells assessed as calcein AM accumulation by fluorescence assay", "type": "cell-based", "procedure,_shortened": "(§1)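 MDCK cells overexpressing MRP1 or MDR1 (P-gp) were seeded at 50,000/well and grown to confluence overnight. Compound in medium was added for 30 min at 37°C, then calcein-AM (2.5 µM final, in PBS) for 30 min. Cells were washed 3× with ice-cold PBS and fluorescence read at ex 485/em 535 nm. The increase over untreated basal level was fitted against log[dose] to give EC50.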"}, "[2]": {"biological_target": "Multidrug resistance-associated protein 1 (Homo sapiens, UniProt P33527)", "sequence (P33527 whole entry)": "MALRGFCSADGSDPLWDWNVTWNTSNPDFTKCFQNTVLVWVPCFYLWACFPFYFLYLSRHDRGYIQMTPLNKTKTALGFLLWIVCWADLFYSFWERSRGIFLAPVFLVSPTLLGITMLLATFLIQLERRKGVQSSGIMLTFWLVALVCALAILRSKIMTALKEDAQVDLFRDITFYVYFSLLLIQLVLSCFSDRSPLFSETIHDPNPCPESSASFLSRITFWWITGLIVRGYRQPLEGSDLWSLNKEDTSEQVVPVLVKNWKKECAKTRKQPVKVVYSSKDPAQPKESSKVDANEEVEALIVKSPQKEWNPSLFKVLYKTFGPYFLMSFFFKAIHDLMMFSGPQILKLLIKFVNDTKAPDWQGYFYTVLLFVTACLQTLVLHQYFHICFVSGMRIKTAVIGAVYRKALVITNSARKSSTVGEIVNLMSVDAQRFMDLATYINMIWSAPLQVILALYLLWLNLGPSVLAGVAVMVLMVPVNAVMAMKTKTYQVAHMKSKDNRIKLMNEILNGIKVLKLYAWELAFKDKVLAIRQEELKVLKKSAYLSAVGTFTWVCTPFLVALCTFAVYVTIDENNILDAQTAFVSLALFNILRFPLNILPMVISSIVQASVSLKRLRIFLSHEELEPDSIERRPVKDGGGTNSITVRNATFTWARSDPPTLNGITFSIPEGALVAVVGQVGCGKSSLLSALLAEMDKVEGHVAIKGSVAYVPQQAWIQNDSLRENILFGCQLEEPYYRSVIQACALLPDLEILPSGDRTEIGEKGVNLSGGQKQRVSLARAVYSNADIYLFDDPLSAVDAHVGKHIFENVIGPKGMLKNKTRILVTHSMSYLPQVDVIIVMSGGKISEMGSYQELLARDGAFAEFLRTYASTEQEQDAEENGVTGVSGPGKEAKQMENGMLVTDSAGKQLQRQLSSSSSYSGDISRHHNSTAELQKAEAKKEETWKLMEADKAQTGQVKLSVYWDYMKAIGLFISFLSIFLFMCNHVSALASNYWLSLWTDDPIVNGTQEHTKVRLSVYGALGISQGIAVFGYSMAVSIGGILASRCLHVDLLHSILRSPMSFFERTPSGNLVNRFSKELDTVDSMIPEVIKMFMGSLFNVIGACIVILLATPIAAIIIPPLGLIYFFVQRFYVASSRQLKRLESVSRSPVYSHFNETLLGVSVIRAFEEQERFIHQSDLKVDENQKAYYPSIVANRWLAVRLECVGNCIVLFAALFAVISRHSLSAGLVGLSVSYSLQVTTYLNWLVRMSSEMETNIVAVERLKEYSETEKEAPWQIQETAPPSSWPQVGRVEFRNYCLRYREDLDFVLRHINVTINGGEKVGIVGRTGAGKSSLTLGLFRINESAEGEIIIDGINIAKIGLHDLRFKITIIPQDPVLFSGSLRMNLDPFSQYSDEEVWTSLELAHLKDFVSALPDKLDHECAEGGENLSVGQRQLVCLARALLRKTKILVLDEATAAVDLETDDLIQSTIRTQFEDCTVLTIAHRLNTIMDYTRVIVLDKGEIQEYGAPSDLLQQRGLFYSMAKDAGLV", "assay": "[…] MRP1 expressed in MDCK cells assessed as calcein AM accumulation by fluorescence assay", "type": "cell-based", "procedure,_shortened": "as §1"}, "MDCK [3]": {"test_system": "MDCK", "assay": "Antiproliferative activity against MDCK cells at 10 uM by MTT assay", "type": "cell-based, Canis lupus familiaris", "conditions": "dog", "procedure,_shortened": "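MDCK-MDR1 cells grown in DMEM high glucose with 10% FBS and 2 mM glutamine at 37°C in 5% CO2. Seeded at 20000 cells/well, then treated next day with compound at 10 μM with solvent controls. MTT 0.5 mg/mL added after 24 or 48 h and incubated 3 h at 37°C. Formazan dissolved in DMSO; absorbance read at 570 and 630 nm.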"}, "MDCK [4]": {"test_system": "MDCK", "assay": "Inhibition of Pgp-mediated doxorubicine accumulation in MDCK cells assessed as nitreated-Pgp level at 10 uM by immunoprecipitation", "type": "cell-based", "conditions": "Canis lupus familiaris"}}, "note": "Activity calls are given as the source filed them. The calls are words filed in the database; no cut-off is given here."}
{"molecule": "O=[N+]([O-])c1c(-c2ccccc2)n[o+]n1[O-]", "values": [{"measurement": "EC50", "setting": "[1]", "value": 53, "unit": "µM"}, {"measurement": "EC50", "setting": "[2]", "value": 45, "unit": "µM"}]}
{"molecule": "NC(=O)c1no[n+]([O-])c1-c1ccccc1", "values": [{"measurement": "EC50", "setting": "[1]", "value": "> 100", "unit": "µM"}]}
{"molecule": "NC(=O)c1c(S(=O)(=O)c2ccccc2)no[n+]1[O-]", "values": [{"measurement": "EC50", "setting": "[1]", "value": 52.6, "unit": "µM"}]}
{"molecule": "[O-][n+]1onc(-c2ccccc2)c1-c1ccccc1", "values": [{"measurement": "EC50", "setting": "[1]", "value": "> 100", "unit": "µM"}]}
{"molecule": "CCC(C)Oc1no[n+]([O-])c1S(=O)(=O)c1ccccc1", "note": "(stereo not drawn)", "values": [{"measurement": "Activity", "setting": "MDCK [3]", "value": 45, "unit": "%"}, {"measurement": "EC50", "setting": "[1]", "value": 2.23, "unit": "µM"}, {"measurement": "EC50", "setting": "[2]", "value": 46, "unit": "µM"}]}
{"molecule": "COc1no[n+]([O-])c1-c1ccccc1", "values": [{"measurement": "EC50", "setting": "[1]", "value": "> 100", "unit": "µM"}]}
{"molecule": "N#Cc1no[n+]([O-])c1S(=O)(=O)c1ccccc1", "values": [{"measurement": "EC50", "setting": "[1]", "value": 7.4, "unit": "µM"}, {"measurement": "EC50", "setting": "[2]", "value": 29.5, "unit": "µM"}]}
{"molecule": "Nc1c(-c2ccccc2)no[n+]1[O-]", "values": [{"measurement": "EC50", "setting": "[1]", "value": "> 100", "unit": "µM"}]}
{"molecule": "CCCCCCOc1no[n+]([O-])c1S(=O)(=O)c1ccccc1", "values": [{"measurement": "EC50", "setting": "[1]", "value": 3.35, "unit": "µM"}, {"measurement": "Activity", "setting": "MDCK [4]", "value": "Active"}, {"measurement": "EC50", "setting": "[2]", "value": 12, "unit": "µM"}]}
{"molecule": "Cc1c(S(=O)(=O)c2ccccc2)no[n+]1[O-]", "values": [{"measurement": "EC50", "setting": "[1]", "value": "> 100", "unit": "µM"}]}
{"molecule": "CCCCCCCCOc1no[n+]([O-])c1S(=O)(=O)c1ccccc1", "values": [{"measurement": "EC50", "setting": "[1]", "value": 4.6, "unit": "µM"}]}
{"molecule": "Cc1c(-c2ccccc2)no[n+]1[O-]", "values": [{"measurement": "EC50", "setting": "[1]", "value": "> 100", "unit": "µM"}]}
{"molecule": "Nc1no[n+]([O-])c1-c1ccccc1", "values": [{"measurement": "EC50", "setting": "[1]", "value": "> 100", "unit": "µM"}]}
{"molecule": "CCCCOc1no[n+]([O-])c1S(=O)(=O)c1ccccc1", "values": [{"measurement": "EC50", "setting": "[1]", "value": 2.26, "unit": "µM"}, {"measurement": "Activity", "setting": "MDCK [4]", "value": "Active"}, {"measurement": "EC50", "setting": "[2]", "value": 7.61, "unit": "µM"}]}
{"molecule": "N#Cc1no[n+]([O-])c1-c1ccccc1", "values": [{"measurement": "EC50", "setting": "[1]", "value": "> 100", "unit": "µM"}]}
{"molecule": "CC(C)Oc1no[n+]([O-])c1S(=O)(=O)c1ccccc1", "values": [{"measurement": "Activity", "setting": "MDCK [3]", "value": 30, "unit": "%"}, {"measurement": "EC50", "setting": "[1]", "value": 2.15, "unit": "µM"}, {"measurement": "EC50", "setting": "[2]", "value": 63, "unit": "µM"}]}
{"molecule": "Cc1no[n+]([O-])c1-c1ccccc1", "values": [{"measurement": "EC50", "setting": "[1]", "value": "> 100", "unit": "µM"}]}
{"molecule": "NS(=O)(=O)c1c(-c2ccccc2)no[n+]1[O-]", "values": [{"measurement": "EC50", "setting": "[1]", "value": "> 100", "unit": "µM"}]}
{"molecule": "CC1(C)CCC(C)(C)c2cc(-c3cc(-c4ccc(C(=O)O)cc4)no3)ccc21", "values": [{"measurement": "EC50", "setting": "[1]", "value": 1.5, "unit": "µM"}]}
{"molecule": "NC(=O)c1c(-c2ccccc2)no[n+]1[O-]", "values": [{"measurement": "EC50", "setting": "[1]", "value": "> 100", "unit": "µM"}]}
{"molecule": "CCCCOc1nonc1S(=O)(=O)c1ccccc1", "values": [{"measurement": "EC50", "setting": "[1]", "value": 49.7, "unit": "µM"}]}
{"molecule": "NC(=O)c1no[n+]([O-])c1S(=O)(=O)c1ccccc1", "values": [{"measurement": "EC50", "setting": "[1]", "value": 50, "unit": "µM"}, {"measurement": "EC50", "setting": "[2]", "value": 85.8, "unit": "µM"}]}
{"molecule": "COc1c(-c2ccccc2)no[n+]1[O-]", "values": [{"measurement": "EC50", "setting": "[1]", "value": "> 100", "unit": "µM"}]}
{"molecule": "CCCCCCCCCCOc1no[n+]([O-])c1S(=O)(=O)c1ccccc1", "values": [{"measurement": "EC50", "setting": "[1]", "value": 3.31, "unit": "µM"}]}
{"molecule": "O=S(=O)(c1ccccc1)c1c(-c2ccccc2)no[n+]1[O-]", "values": [{"measurement": "EC50", "setting": "[1]", "value": 10, "unit": "µM"}]}
{"molecule": "O=S(=O)(c1ccccc1)c1c(Oc2ccccc2)no[n+]1[O-]", "values": [{"measurement": "EC50", "setting": "[1]", "value": 20.5, "unit": "µM"}, {"measurement": "EC50", "setting": "[2]", "value": 13.6, "unit": "µM"}]}
{"molecule": "O=S(=O)(c1ccccc1)c1no[n+]([O-])c1S(=O)(=O)c1ccccc1", "values": [{"measurement": "EC50", "setting": "[1]", "value": 3, "unit": "µM"}, {"measurement": "EC50", "setting": "[2]", "value": 15.1, "unit": "µM"}]}
{"molecule": "CCCCCCOc1nonc1S(=O)(=O)c1ccccc1", "values": [{"measurement": "EC50", "setting": "[1]", "value": 32.2, "unit": "µM"}]}
{"molecule": "O=S(=O)(c1ccccc1)c1no[n+]([O-])c1-c1ccccc1", "values": [{"measurement": "EC50", "setting": "[1]", "value": 46, "unit": "µM"}]}
{"molecule": "CCOc1no[n+]([O-])c1S(=O)(=O)c1ccccc1", "values": [{"measurement": "EC50", "setting": "[1]", "value": 12, "unit": "µM"}, {"measurement": "EC50", "setting": "[2]", "value": 49.1, "unit": "µM"}]}
{"molecule": "NS(=O)(=O)c1no[n+]([O-])c1-c1ccccc1", "values": [{"measurement": "EC50", "setting": "[1]", "value": "> 100", "unit": "µM"}]}
{"molecule": "Cc1no[n+]([O-])c1S(=O)(=O)c1ccccc1", "values": [{"measurement": "EC50", "setting": "[1]", "value": 28.3, "unit": "µM"}]}
{"molecule": "N#Cc1c(S(=O)(=O)c2ccccc2)no[n+]1[O-]", "values": [{"measurement": "EC50", "setting": "[1]", "value": 55.4, "unit": "µM"}, {"measurement": "EC50", "setting": "[2]", "value": 72, "unit": "µM"}]}
